Assay results published in ChEMBL document CHEMBL4819036, “Hepatoprotective Glucosyloxybenzyl 2-Hydroxy-2-isobutylsuccinates from Pleione yunnanensis” (2021).

Columns and labels:
HepG2 = experiment: Hepatoprotective activity against APAP-induced toxicity in human HepG2 cells assessed as cell survival rate at 10 uM after 48 hrs by MTT assay (reference value: 23 %); type: functional
L02 = experiment: Hepatoprotective activity against D-GalN-induced toxicity in human HL-7702 cells assessed as cell survival rate at 10 uM preincubated for 48 hrs followed by D-GalN stimulation for 8 hrs by MTT assay (reference value: 33 %); type: functional; conditions: time 56 hrs
Outline: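 Normal human HL-7702 hepatocytes were injured with D-galactosamine at 60 mM, with test compounds at 10 μM. Viability was measured by the MTT method as OD, and survival rate was expressed as a percentage of untreated control cells. Bicyclol at 10 μM served as the positive control. Statistics compared treated cells with the D-GalN model group.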

Compound	Activity (HepG2) [%]	Activity (L02) [%]
CC(=O)OC[C@H]1O[C@@H](O[C@@](CC(=O)OCc2ccc(O[C@@H]3O[C@H](CO)[C@@H](O)[C@H](O)[C@H]3O)cc2)(CC(C)C)C(=O)OCc2ccc(O[C@@H]3O[C@H](CO)[C@@H](O)[C@H](O)[C@H]3O)cc2)[C@H](O)[C@@H](O)[C@@H]1O	14	39
CC(C)C[C@](CC(=O)OCc1ccc(O[C@@H]2O[C@H](CO)[C@@H](O)[C@H](O)[C@H]2O)cc1)(O[C@@H]1O[C@H](CO)[C@@H](O)[C@H](O)[C@H]1O)C(=O)OCc1ccc(O[C@@H]2O[C@H](CO)[C@@H](O)[C@H](O)[C@H]2O)cc1	35	
CC(C)C[C@@](O)(CC(=O)OCc1ccc(O[C@@H]2O[C@H](COCc3ccc(O)cc3)[C@@H](O)[C@H](O)[C@H]2O)cc1)C(=O)OCc1ccc(O[C@@H]2O[C@H](CO)[C@@H](O)[C@H](O)[C@H]2O)cc1	27	60
CC(C)C[C@](CC(=O)OCc1ccc(O[C@@H]2O[C@H](COCc3ccc(O)cc3)[C@@H](O)[C@H](O)[C@H]2O)cc1)(O[C@@H]1O[C@H](CO)[C@@H](O)[C@H](O)[C@H]1O)C(=O)OCc1ccc(O[C@@H]2O[C@H](CO)[C@@H](O)[C@H](O)[C@H]2O)cc1	32	39
COC(=O)C[C@](O)(CC(C)C)C(=O)OCc1ccc(O[C@@H]2O[C@H](CO)[C@@H](O)[C@H](O)[C@H]2O)cc1	28	64
CC(C)C[C@](CC(=O)O)(O[C@@H]1O[C@H](CO)[C@@H](O)[C@H](O)[C@H]1O)C(=O)OCc1ccc(O[C@@H]2O[C@H](CO)[C@@H](O)[C@H](O)[C@H]2O)cc1	27	
CC(C)C[C@](CC(=O)OCc1ccc(O[C@@H]2O[C@H](CO)[C@@H](O)[C@H](O)[C@H]2O)cc1)(O[C@@H]1O[C@H](CO)[C@@H](O)[C@H](O)[C@H]1OC(=O)/C=C/c1ccc(O)cc1)C(=O)OCc1ccc(O[C@@H]2O[C@H](CO)[C@@H](O)[C@H](O)[C@H]2O)cc1	23	52
CC(C)C[C@](CC(=O)OCc1ccc(O[C@@H]2O[C@H](CO)[C@@H](O)[C@H](O)[C@H]2O)cc1)(O[C@@H]1O[C@H](CO)[C@@H](O)[C@H](O)[C@H]1OC(=O)/C=C\c1ccc(O[C@@H]2O[C@H](CO)[C@@H](O)[C@H](O)[C@H]2O)cc1)C(=O)OCc1ccc(O[C@@H]2O[C@H](CO)[C@@H](O)[C@H](O)[C@H]2O)cc1	17	38
CC(C)C[C@@](O)(CC(=O)OCc1ccc(O[C@@H]2O[C@H](CO)[C@@H](O)[C@H](O)[C@H]2O)cc1)C(=O)OCc1ccc(O[C@@H]2O[C@H](CO[C@@H]3O[C@H](CO)[C@@H](O)[C@H](O)[C@H]3O)[C@@H](O)[C@H](O)[C@H]2O)cc1	39	36
CC(C)C[C@@](O)(CC(=O)OCc1ccc(O[C@@H]2O[C@H](CO)[C@@H](O)[C@H](O)[C@H]2O)cc1)C(=O)OCc1ccc(O[C@@H]2O[C@H](COCc3ccc(O)cc3)[C@@H](O)[C@H](O)[C@H]2O)cc1	28	55
CC(C)C[C@](O)(C(=O)OCc1ccc(O[C@@H]2O[C@H](CO)[C@@H](O)[C@H](O)[C@H]2O)cc1)[C@H](O)C(=O)OCc1ccc(O[C@@H]2O[C@H](CO)[C@@H](O)[C@H](O)[C@H]2O)cc1	23	
CC(C)C[C@@](O)(CC(=O)OCc1ccc(O[C@@H]2O[C@H](CO)[C@@H](O)[C@H](O)[C@H]2O)cc1)C(=O)OCc1ccc(O[C@@H]2O[C@H](CO)[C@@H](O)[C@H](O)[C@H]2O)cc1	23	
CC(C)C[C@](CC(=O)OCc1ccc(O[C@@H]2O[C@H](CO)[C@@H](O)[C@H](O)[C@H]2O)cc1)(O[C@@H]1O[C@H](CO)[C@@H](O)[C@H](O)[C@H]1OC(=O)/C=C/c1ccc(O[C@@H]2O[C@H](CO)[C@@H](O)[C@H](O)[C@H]2O)cc1)C(=O)OCc1ccc(O[C@@H]2O[C@H](CO)[C@@H](O)[C@H](O)[C@H]2O)cc1	25	43
CC(C)C[C@@](O)(CC(=O)O)C(=O)OCc1ccc(O[C@@H]2O[C@H](CO)[C@@H](O)[C@H](O)[C@H]2O)cc1	28	
CC(C)C[C@@](O)(CC(=O)OCc1ccc(O[C@@H]2O[C@H](CO[C@@H]3O[C@H](CO)[C@@H](O)[C@H](O)[C@H]3O)[C@@H](O)[C@H](O)[C@H]2O)cc1)C(=O)OCc1ccc(O[C@@H]2O[C@H](CO)[C@@H](O)[C@H](O)[C@H]2O)cc1	28	38
COC(=O)c1cc(OC)c2c(c1-c1c(CO)cc(OC)c3c1OCO3)OCO2 [BICYCLOL]	32	47
CC(C)C[C@@](O)(CC(=O)OCc1ccc(O[C@@H]2O[C@H](CO)[C@@H](O)[C@H](O)[C@H]2O)cc1)C(=O)OCc1ccc(O[C@@H]2O[C@H](CO)[C@@H](O)[C@H](O)[C@H]2OCc2ccc(O)cc2)cc1	19	49
CC(C)C[C@](CC(=O)OCc1ccc(O[C@@H]2O[C@H](CO)[C@@H](O)[C@H](O)[C@H]2O)cc1)(O[C@@H]1O[C@H](CO)[C@@H](O)[C@H](O)[C@H]1OC(=O)/C=C\c1ccc(O)cc1)C(=O)OCc1ccc(O[C@@H]2O[C@H](CO)[C@@H](O)[C@H](O)[C@H]2O)cc1	21	39
